According to ChEMBL document CHEMBL1136151, “Suzuki cross-coupling approaches to the synthesis of bioactive 3-substituted and 5-substituted-4-methoxy-6-methyl-2-pyrones” (Bioorg Med Chem Lett, 2003):

tested on: Aspergillus niger; test: Percent growth of Aspergillus niger after 7 days of incubation; format: functional; design: concentration or dose not given beside the values
Procedure, shortened: (§1)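 Fungal plate assay: pyrone dissolved in absolute EtOH at 10mg/mL and pipetted 2 cm offset from the centre of the plate containing the organism. EtOH alone served as control. Growth is recorded as percentage of the organism after 72 h and after 7 days of incubation.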

Structure (SMILES) | Growth [%]
COc1cc(C)oc(=O)c1-c1ccc(C)cc1 | 100
Cc1cc(/C=C/c2ccccc2)cc(=O)o1 | 100
COc1cc(C)oc(=O)c1-c1cccc([N+](=O)[O-])c1 | 100
CCC/C=C/c1cc(C)oc(=O)c1 | 100
COc1cc(C)oc(=O)c1-c1ccccc1 | 100

tested on: Saccharomyces cerevisiae; test: Antimicrobial activity against Saccharomyces cerevisiae was determined after 48 hours of incubation; format: functional
Procedure, shortened: (§2)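 Disk diffusion on yeast plates: cellulose disks carrying test compound, with an EtOH control. Incubation 48 h. The inhibition zone radius is recorded in mm.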

Structure (SMILES) | Activity [mm]
COc1cc(C)oc(=O)c1-c1ccc(C)cc1 | 0
Cc1cc(/C=C/c2ccccc2)cc(=O)o1 | 0
COc1cc(C)oc(=O)c1-c1cccc([N+](=O)[O-])c1 | 0
CCC/C=C/c1cc(C)oc(=O)c1 | 0
COc1cc(C)oc(=O)c1-c1ccccc1 | 0

tested on: Thanatephorus cucumeris; test: Percent growth of Rhizoctonia solani after 7 days of incubation; format: functional; design: concentration or dose not given beside the values; procedure, shortened: as §1

Structure (SMILES) | Growth [%]
COc1cc(C)oc(=O)c1-c1ccc(C)cc1 | 100
Cc1cc(/C=C/c2ccccc2)cc(=O)o1 | 100
COc1cc(C)oc(=O)c1-c1cccc([N+](=O)[O-])c1 | 100
CCC/C=C/c1cc(C)oc(=O)c1 | 100
COc1cc(C)oc(=O)c1-c1ccccc1 | 100

tested on: Bacillus subtilis; test: Antimicrobial activity against Bacillus subtilis was determined after 96 hours of incubation; format: functional
Procedure, shortened: (§3)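 Disk diffusion: cellulose disks loaded with test compound and placed on bacterial plates, with an EtOH control disk. Incubation 96 h. Read-out is the radius (mm) of the inhibition zone.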

Structure (SMILES) | Activity [mm]
COc1cc(C)oc(=O)c1-c1ccc(C)cc1 | 16
Cc1cc(/C=C/c2ccccc2)cc(=O)o1 | 18
COc1cc(C)oc(=O)c1-c1cccc([N+](=O)[O-])c1 | 6
CCC/C=C/c1cc(C)oc(=O)c1 | 16
COc1cc(C)oc(=O)c1-c1ccccc1 | 6

tested on: Thanatephorus cucumeris; test: Percent growth of Rhizoctonia solani after 72 hours of incubation; format: functional; design: concentration or dose not given beside the values; procedure, shortened: as §1

Structure (SMILES) | Growth [%]
COc1cc(C)oc(=O)c1-c1ccc(C)cc1 | 55
Cc1cc(/C=C/c2ccccc2)cc(=O)o1 | 47
CCC/C=C/c1cc(C)oc(=O)c1 | 49
COc1cc(C)oc(=O)c1-c1ccccc1 | 75

tested on: Fusarium oxysporum; test: Percent growth of Fusarium oxysporum after 72 hours of incubation; format: functional; design: concentration or dose not given beside the values; procedure, shortened: as §1

Structure (SMILES) | Growth [%]
COc1cc(C)oc(=O)c1-c1ccc(C)cc1 | 11
COc1cc(C)oc(=O)c1-c1cccc([N+](=O)[O-])c1 | 12
CCC/C=C/c1cc(C)oc(=O)c1 | 5
COc1cc(C)oc(=O)c1-c1ccccc1 | 7.4

tested on: Schizosaccharomyces pombe; test: Antimicrobial activity against Schizosaccharomyces pombe was determined after 48 hours of incubation; format: functional; procedure, shortened: as §2

Structure (SMILES) | Activity [mm]
COc1cc(C)oc(=O)c1-c1ccc(C)cc1 | 0
Cc1cc(/C=C/c2ccccc2)cc(=O)o1 | 18
COc1cc(C)oc(=O)c1-c1cccc([N+](=O)[O-])c1 | 0
CCC/C=C/c1cc(C)oc(=O)c1 | 28
COc1cc(C)oc(=O)c1-c1ccccc1 | 0

tested on: Globisporangium ultimum; test: Percent growth of Pythium ultimum after 72 hours of incubation; format: functional; design: concentration or dose not given beside the values; procedure, shortened: as §1

Structure (SMILES) | Growth [%]
COc1cc(C)oc(=O)c1-c1ccc(C)cc1 | 100
Cc1cc(/C=C/c2ccccc2)cc(=O)o1 | 100
COc1cc(C)oc(=O)c1-c1cccc([N+](=O)[O-])c1 | 100
CCC/C=C/c1cc(C)oc(=O)c1 | 100
COc1cc(C)oc(=O)c1-c1ccccc1 | 100

tested on: Escherichia coli; test: Antimicrobial activity against Escherichia coli was determined after 96 hours of incubation; format: functional; procedure, shortened: as §3

Structure (SMILES) | Activity [mm]
COc1cc(C)oc(=O)c1-c1ccc(C)cc1 | 20
Cc1cc(/C=C/c2ccccc2)cc(=O)o1 | 17
COc1cc(C)oc(=O)c1-c1cccc([N+](=O)[O-])c1 | 0
CCC/C=C/c1cc(C)oc(=O)c1 | 19
COc1cc(C)oc(=O)c1-c1ccccc1 | 0

tested on: Candida albicans; test: Antimicrobial activity against Candida albicans was determined after 48 hours of incubation; format: functional; procedure, shortened: as §2

Structure (SMILES) | Activity [mm]
COc1cc(C)oc(=O)c1-c1ccc(C)cc1 | 0
Cc1cc(/C=C/c2ccccc2)cc(=O)o1 | 0
COc1cc(C)oc(=O)c1-c1cccc([N+](=O)[O-])c1 | 0
CCC/C=C/c1cc(C)oc(=O)c1 | 16
COc1cc(C)oc(=O)c1-c1ccccc1 | 0

tested on: Globisporangium ultimum; test: Percent growth of Pythium ultimum after 7 days of incubation; format: functional; design: concentration or dose not given beside the values; procedure, shortened: as §1

Structure (SMILES) | Growth [%]
COc1cc(C)oc(=O)c1-c1ccc(C)cc1 | 100
Cc1cc(/C=C/c2ccccc2)cc(=O)o1 | 100
COc1cc(C)oc(=O)c1-c1cccc([N+](=O)[O-])c1 | 100
CCC/C=C/c1cc(C)oc(=O)c1 | 100
COc1cc(C)oc(=O)c1-c1ccccc1 | 100

tested on: Fusarium oxysporum; test: Percent growth of Fusarium oxysporum after 7 days of incubation; format: functional; design: concentration or dose not given beside the values; procedure, shortened: as §1

Structure (SMILES) | Growth [%]
COc1cc(C)oc(=O)c1-c1ccc(C)cc1 | 60
COc1cc(C)oc(=O)c1-c1cccc([N+](=O)[O-])c1 | 60
CCC/C=C/c1cc(C)oc(=O)c1 | 45
COc1cc(C)oc(=O)c1-c1ccccc1 | 60

tested on: Staphylococcus aureus; test: Antimicrobial activity against Staphylococcus aureus was determined after 96 hours of incubation; format: functional; procedure, shortened: as §3

Structure (SMILES) | Activity [mm]
COc1cc(C)oc(=O)c1-c1ccc(C)cc1 | 0
Cc1cc(/C=C/c2ccccc2)cc(=O)o1 | 0
COc1cc(C)oc(=O)c1-c1cccc([N+](=O)[O-])c1 | 0
CCC/C=C/c1cc(C)oc(=O)c1 | 20
COc1cc(C)oc(=O)c1-c1ccccc1 | 0

tested on: Aspergillus niger; test: Percent growth of Aspergillus niger after 72 hours of incubation; format: functional; design: concentration or dose not given beside the values; procedure, shortened: as §1

Structure (SMILES) | Growth [%]
COc1cc(C)oc(=O)c1-c1ccc(C)cc1 | >95
Cc1cc(/C=C/c2ccccc2)cc(=O)o1 | 100
COc1cc(C)oc(=O)c1-c1cccc([N+](=O)[O-])c1 | 100
CCC/C=C/c1cc(C)oc(=O)c1 | >95
COc1cc(C)oc(=O)c1-c1ccccc1 | >95

tested on: Botrytis cinerea; test: Percent growth of Botrytis cinerea after 72 hours of incubation; format: functional; design: concentration or dose not given beside the values; procedure, shortened: as §1

Structure (SMILES) | Growth [%]
COc1cc(C)oc(=O)c1-c1ccc(C)cc1 | 58
Cc1cc(/C=C/c2ccccc2)cc(=O)o1 | 59
CCC/C=C/c1cc(C)oc(=O)c1 | 47
COc1cc(C)oc(=O)c1-c1ccccc1 | 63

tested on: Botrytis cinerea; test: Percent growth of Botrytis cinerea after 7 days of incubation; format: functional; design: concentration or dose not given beside the values; procedure, shortened: as §1

Structure (SMILES) | Growth [%]
COc1cc(C)oc(=O)c1-c1ccc(C)cc1 | 100
Cc1cc(/C=C/c2ccccc2)cc(=O)o1 | 100
COc1cc(C)oc(=O)c1-c1cccc([N+](=O)[O-])c1 | 100
CCC/C=C/c1cc(C)oc(=O)c1 | 100
COc1cc(C)oc(=O)c1-c1ccccc1 | 100
